Activity calls are given as the source filed them. No cut-off for these calls is given here.
Columns and labels:
[1] = system: Mus musculus; assay: Antialzheimer activity in 5XFAD mouse assessed as number of plaques per FOV in somatosensory cortex at 75 ppm administered as rodent chow starting from 1.5 months and measured after 5 months by immunolabeling based confocal microscopic analysis (reference value: 22 to 91); format: functional; details: route po, time 3.5 months, 2555 h
Summary of the method: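 5xFAD mice ate AIN-76A chow with 75 ppm PLX3397, or control chow, from 1.5 to 5 months of age. Sections of retrosplenial and somatosensory cortex were stained with Thio-S and immunolabeled for IBA1, then imaged by confocal microscopy. n = 4–5 per group; two-tailed independent t-test; mean ± SEM.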

[2] = Drug concentration in wildtype mouse brain at 1200 ppm administered as rodent chow for 10 to 24 weeks; format: ADME, tissue-based; details: in vivo, po, time 10-24 weeks, read-out: Ct
Summary of the method: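 WT or 5xFAD mice were started at 1.5 months of age on PLX5622 formulated at 1200 ppm in AIN-76A chow, with control chow as comparison. Feeding ran for 10 or 24 weeks. Terminal plasma and brain drug levels were then measured. Groups were sex-balanced and compared by two-tailed independent t-test.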

[3] = target: Activin receptor type-1B (Homo sapiens, UniProt P36896); assay: Inhibition of ACVR1B (unknown origin)
Sequence of Activin receptor type-1B (P36896 whole entry): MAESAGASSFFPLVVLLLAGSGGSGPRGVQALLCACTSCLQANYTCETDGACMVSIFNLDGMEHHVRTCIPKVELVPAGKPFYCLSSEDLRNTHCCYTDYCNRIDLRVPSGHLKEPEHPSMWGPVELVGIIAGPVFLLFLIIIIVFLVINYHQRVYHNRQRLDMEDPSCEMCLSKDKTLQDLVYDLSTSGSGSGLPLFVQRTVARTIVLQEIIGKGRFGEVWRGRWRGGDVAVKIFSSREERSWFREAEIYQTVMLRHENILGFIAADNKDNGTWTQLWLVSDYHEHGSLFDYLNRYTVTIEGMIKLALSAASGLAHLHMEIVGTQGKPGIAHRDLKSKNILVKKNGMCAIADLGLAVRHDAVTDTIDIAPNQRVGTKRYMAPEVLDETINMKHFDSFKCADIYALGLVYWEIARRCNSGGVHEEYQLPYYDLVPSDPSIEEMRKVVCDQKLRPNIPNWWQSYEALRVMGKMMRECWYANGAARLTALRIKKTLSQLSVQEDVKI

[4] = system: Mus musculus; assay: Antialzheimer activity in 5XFAD mouse assessed as amyloidbeta40 level in detergent soluble cortex fraction measured per microgram protein at 1200 ppm administered as rodent chow starting from 1.5 months and measured after 4 months by ELISA (reference value: 0 to 0.089 pg); format: functional; details: route po, time 2.5 months, 1825 h
Summary of the method: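 PLX5622 at 1200 ppm in chow given to 5xFAD mice from 1.5 months to 4 or 7 months of age; cortex and thalamus homogenized in TPER (detergent-soluble), pellets re-homogenized in 70% formic acid and spun 100,000 g, 1 h, 4 °C (insoluble); protein by Bradford/Lowry; Aβ species measured by Meso Scale electrochemiluminescence immunoassay, normalized to protein; n = 7–8 per group at 7 months.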

[5] = Clearance in mouse at 1.92 mg/kg, iv administered as single dose; format: ADME, organism-based; details: in vivo
[6] = target: T1, Macrophage colony-stimulating factor 1 receptor (Mus musculus) (UniProt P09581); assay: In vivo inhibition of CSF1R in wildtype mouse assessed as number of GFAP positive cell per FOV in […] cortex at 1200 ppm administered as rodent chow for 10 to 24 weeks by immunolabelling based confocal microscopic analysis (reference value: 17 to 92); format: functional; details: route po, time 10-24 weeks
T1 sequence (whole entry): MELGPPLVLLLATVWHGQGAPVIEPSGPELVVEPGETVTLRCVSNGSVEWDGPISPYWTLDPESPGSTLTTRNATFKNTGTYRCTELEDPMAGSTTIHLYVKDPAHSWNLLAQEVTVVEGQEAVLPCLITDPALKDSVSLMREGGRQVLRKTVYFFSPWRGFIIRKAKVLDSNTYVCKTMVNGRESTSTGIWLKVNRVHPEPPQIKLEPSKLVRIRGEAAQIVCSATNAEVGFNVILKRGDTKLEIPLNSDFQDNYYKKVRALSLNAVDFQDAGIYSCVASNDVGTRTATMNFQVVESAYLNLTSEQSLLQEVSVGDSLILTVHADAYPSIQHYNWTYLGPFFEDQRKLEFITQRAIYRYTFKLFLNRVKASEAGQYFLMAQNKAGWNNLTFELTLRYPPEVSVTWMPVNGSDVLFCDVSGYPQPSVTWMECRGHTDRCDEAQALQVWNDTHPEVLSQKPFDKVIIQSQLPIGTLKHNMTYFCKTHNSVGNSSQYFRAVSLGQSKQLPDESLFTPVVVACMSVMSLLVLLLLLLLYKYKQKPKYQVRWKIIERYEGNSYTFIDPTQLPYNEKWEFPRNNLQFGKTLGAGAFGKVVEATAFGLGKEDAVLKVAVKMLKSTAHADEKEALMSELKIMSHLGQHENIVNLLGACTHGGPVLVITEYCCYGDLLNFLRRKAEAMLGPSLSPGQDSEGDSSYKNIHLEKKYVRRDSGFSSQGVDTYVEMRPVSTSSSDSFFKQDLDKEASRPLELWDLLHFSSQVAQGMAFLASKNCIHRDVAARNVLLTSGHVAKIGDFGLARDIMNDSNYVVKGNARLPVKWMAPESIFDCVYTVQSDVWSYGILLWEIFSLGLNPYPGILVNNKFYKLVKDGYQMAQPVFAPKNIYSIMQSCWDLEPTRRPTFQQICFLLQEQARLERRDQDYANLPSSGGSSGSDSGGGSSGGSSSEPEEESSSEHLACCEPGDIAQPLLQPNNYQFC

[7] = system: Mus musculus; assay: Prevention of Cacnb4 gene downregulation in 5XFAD mouse hippocampus at 1200 ppm administered as rodent chow starting from 1.5 months and measured after 7 months by Nanostring analysis; format: functional, tissue-based; details: route po, time 5.5 months
[8] = target: Tyrosine-protein kinase Mer (Homo sapiens, UniProt Q12866); assay: Inhibition of MERTK (unknown origin)
Sequence of Tyrosine-protein kinase Mer (Q12866 whole entry, canonical isoform): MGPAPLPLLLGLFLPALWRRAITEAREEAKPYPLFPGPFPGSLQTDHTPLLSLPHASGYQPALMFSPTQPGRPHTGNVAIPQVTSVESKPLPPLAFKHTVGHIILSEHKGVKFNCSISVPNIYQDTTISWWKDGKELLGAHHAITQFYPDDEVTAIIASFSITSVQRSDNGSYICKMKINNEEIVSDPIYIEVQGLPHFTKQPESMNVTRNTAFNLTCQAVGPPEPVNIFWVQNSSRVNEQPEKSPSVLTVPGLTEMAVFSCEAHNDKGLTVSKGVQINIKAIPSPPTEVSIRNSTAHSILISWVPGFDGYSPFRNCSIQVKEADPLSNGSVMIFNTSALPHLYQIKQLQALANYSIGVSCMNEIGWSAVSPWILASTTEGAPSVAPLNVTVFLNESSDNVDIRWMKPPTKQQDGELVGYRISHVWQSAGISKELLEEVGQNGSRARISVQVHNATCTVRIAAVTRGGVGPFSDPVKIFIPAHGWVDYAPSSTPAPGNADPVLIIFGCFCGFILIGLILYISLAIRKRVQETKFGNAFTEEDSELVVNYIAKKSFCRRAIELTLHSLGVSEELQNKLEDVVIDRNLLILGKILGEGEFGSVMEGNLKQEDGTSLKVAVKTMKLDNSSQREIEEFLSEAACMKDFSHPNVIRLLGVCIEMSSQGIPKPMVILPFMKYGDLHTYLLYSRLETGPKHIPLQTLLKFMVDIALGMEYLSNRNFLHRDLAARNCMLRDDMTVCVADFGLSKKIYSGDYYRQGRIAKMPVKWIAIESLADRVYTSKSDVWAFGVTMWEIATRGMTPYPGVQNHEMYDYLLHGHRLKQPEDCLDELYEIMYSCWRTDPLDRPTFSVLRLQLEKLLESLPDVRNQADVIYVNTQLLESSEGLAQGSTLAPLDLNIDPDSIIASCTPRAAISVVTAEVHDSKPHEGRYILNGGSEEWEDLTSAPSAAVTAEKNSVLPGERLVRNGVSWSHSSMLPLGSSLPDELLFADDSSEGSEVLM

[9] = target: Casein kinase I isoform delta (Homo sapiens, UniProt P48730); assay: Inhibition of CSNK1D (unknown origin)
Sequence of Casein kinase I isoform delta (P48730 whole entry, canonical isoform): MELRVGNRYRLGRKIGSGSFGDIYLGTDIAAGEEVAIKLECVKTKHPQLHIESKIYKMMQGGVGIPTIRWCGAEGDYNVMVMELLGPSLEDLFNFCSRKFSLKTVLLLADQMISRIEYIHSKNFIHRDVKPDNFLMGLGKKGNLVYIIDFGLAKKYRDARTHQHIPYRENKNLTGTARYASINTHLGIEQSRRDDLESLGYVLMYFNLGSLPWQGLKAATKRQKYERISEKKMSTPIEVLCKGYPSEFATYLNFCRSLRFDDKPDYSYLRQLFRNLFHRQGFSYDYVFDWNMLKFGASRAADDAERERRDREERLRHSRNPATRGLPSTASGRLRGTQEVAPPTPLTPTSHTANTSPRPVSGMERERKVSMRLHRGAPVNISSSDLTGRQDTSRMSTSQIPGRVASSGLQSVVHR

[10] = Volume of distribution at steady state in mouse at 1.92 mg/kg, iv administered as single dose; format: ADME, organism-based; details: in vivo, read-out: Vdss
[11] = AUC (0 to 24 hrs) in 5XFAD mouse plasma at 1200 ppm administered as rodent chow for 180 days; format: ADME, cell-free; details: route po, time 180 day
[12] = system: Mus musculus; assay: Antialzheimer activity in 5XFAD mouse assessed as number of triads at 1200 ppm administered as rodent chow for 10 to 24 weeks by Y-maze test (reference value: 3 to 9); format: functional; details: route po, time 10-24 weeks
Summary of the method: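 Y-maze: the sequence of arm entries was scored live and video-recorded. Triads were counted as sequential entries into three different arms. Mice had received 1200 ppm PLX5622 or control chow from 1.5 months of age.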

[13] = system: Mus musculus; assay: Antialzheimer activity in 5XFAD mouse assessed as number of Thio-S positive plaques per FOV in thalamus at 1200 ppm administered as rodent chow starting from 1.5 months and measured after 4 months by Thio-S staining based confocal microscopic analysis (reference value: 139 to 224); format: functional; details: route po, time 2.5 months, 1825 h
[14] = target: Proto-oncogene tyrosine-protein kinase receptor Ret (Homo sapiens, UniProt P07949, Y791F); assay: Inhibition of RET Y791F mutant (unknown origin)
Sequence of Proto-oncogene tyrosine-protein kinase receptor Ret (P07949 29-1114 Y791F limits assumed): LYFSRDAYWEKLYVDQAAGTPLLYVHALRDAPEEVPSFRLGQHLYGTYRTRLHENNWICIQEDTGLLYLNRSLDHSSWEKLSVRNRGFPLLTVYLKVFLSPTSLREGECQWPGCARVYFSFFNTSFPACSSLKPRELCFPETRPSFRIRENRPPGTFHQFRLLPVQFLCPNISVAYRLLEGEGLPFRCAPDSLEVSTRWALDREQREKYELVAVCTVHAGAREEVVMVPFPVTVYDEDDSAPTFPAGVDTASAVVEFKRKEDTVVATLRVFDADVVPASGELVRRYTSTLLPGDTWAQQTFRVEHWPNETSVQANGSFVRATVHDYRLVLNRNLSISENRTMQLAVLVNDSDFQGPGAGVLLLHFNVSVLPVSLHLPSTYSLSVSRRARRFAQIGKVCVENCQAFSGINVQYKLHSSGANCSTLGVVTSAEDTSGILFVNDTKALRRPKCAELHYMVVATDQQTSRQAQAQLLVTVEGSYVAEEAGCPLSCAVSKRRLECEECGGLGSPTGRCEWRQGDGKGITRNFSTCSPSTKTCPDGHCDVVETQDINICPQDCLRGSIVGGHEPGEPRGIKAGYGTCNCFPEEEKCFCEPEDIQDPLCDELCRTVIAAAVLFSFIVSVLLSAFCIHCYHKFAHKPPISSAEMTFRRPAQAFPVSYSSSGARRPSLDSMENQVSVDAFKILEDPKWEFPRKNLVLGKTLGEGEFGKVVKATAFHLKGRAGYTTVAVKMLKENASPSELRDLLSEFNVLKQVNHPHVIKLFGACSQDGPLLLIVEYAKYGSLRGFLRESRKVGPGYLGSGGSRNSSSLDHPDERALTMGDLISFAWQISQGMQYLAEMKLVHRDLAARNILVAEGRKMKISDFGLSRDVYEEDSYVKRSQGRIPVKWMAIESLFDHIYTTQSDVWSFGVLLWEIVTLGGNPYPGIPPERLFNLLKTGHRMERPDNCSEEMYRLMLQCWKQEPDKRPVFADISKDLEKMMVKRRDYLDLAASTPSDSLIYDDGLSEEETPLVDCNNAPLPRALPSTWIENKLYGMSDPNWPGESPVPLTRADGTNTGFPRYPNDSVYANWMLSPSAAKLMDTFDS

[15] = target: cGMP-dependent protein kinase 2 (Homo sapiens, UniProt Q13237); assay: Inhibition of PRKG2 (unknown origin)
Sequence of cGMP-dependent protein kinase 2 (Q13237 whole entry): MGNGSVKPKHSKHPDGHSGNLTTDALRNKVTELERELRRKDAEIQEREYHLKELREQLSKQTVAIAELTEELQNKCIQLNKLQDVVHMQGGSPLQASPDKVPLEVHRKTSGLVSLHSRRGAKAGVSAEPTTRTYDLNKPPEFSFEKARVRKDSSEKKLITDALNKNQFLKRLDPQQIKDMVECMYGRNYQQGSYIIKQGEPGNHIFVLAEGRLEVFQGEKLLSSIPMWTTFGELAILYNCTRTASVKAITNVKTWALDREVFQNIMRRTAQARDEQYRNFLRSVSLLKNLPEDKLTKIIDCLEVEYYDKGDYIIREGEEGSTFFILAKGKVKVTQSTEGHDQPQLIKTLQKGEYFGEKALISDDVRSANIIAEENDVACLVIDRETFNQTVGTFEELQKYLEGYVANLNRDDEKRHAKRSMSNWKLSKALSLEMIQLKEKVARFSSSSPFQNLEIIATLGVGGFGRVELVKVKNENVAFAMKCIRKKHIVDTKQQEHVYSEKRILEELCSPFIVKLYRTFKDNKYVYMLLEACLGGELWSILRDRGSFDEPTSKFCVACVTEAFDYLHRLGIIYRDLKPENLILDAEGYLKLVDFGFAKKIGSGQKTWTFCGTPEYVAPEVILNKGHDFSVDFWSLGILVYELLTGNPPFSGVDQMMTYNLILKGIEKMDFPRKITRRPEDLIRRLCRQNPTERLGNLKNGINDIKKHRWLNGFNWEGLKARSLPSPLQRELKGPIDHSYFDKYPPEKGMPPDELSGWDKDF

[16] = system: Mus musculus; assay: Antialzheimer activity in 5XFAD mouse assessed as number of Thio-S positive plaques per FOV in thalamus at 1200 ppm administered as rodent chow starting from 1.5 months and measured after 7 months by Thio-S staining based confocal microscopic analysis (reference value: 97 to 282); format: functional; details: route po, time 5.5 months, 4015 h
[17] = target: T1, Macrophage colony-stimulating factor 1 receptor (Mus musculus); assay: In vivo inhibition of CSF1R in wildtype mouse assessed as number of Iba1 positive cells per FOV in thalamus cortex at 1200 ppm administered as rodent chow starting from 1.5 months to 4 months followed by compound removal and measured after 1 months by immunolabelling based confocal microscopic analysis (reference value: 232 to 320); format: functional; details: route po, time 2.5 months

Row | Structure (SMILES) | Activity [1] | concentration [2] | IC50 [3] | Activity [4] | clearance [5] | Activity [6] | Activity [7] | IC50 [8] | IC50 [9] | Vd [10] | AUC at 4320 h [11] | Activity [12] | Activity [13] | IC50 [14] | IC50 [15] | Activity [16] | Activity [17]
1 | FC(F)(F)c1ccc(CNc2ccc(Cc3c[nH]c4ncc(Cl)cc34)cn2)cn1 [PEXIDARTINIB] | 31 |  |  |  |  |  |  |  |  |  |  |  |  |  |  |  | 
2 | COc1ncc(F)cc1CNc1ccc(Cc2c[nH]c3ncc(C)cc23)c(F)n1 [PLX-5622] |  | 3.35 µM | > 1 µM | 0 pg | 2.1 mL/min/kg | 7 | Active | > 1 µM | > 1 µM | 0.34 L/kg | 218 µg·h/mL | 2 | 76 | > 1 µM | > 1 µM | 45 | 270
